Active and inactive are the calls of the source. No cut-off for these calls is given here.
How the values were obtained:
PC-3 [1] = test: Antiproliferative activity against human PC-3 cells assessed as inhibition of cell growth at 10 uM incubated for 72 hrs by MTT assay; type: functional
Summary of the method: (§1)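 Cells seeded at 1–4 × 10^4 cells/mL in RPMI 1640 with 10% FBS and 1 mM HEPES, 37 °C, 5% CO2. After 24 h, compounds added at various concentrations for 72 h; controls received 0.1% DMSO. Viable cells measured by MTT. Percent net growth calculated relative to control, correcting for initial absorbance. Mean ± SD (n = 3).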

MCF7 [2] = test: Antiproliferative activity against human MCF7 cells assessed as inhibition of cell growth at 1 to 10 uM incubated for 72 hrs by MTT assay; type: functional, cell-based; details: dose 1-10 µM; summary of the method: as §1
PC-3 [3] = test: Antiproliferative activity against human PC-3 cells assessed as inhibition of cell growth at 4 to 10 uM incubated for 72 hrs by MTT assay; type: functional, cell-based; details: dose 4-10 µM; summary of the method: as §1
MCF7 [4] = test: Antiproliferative activity against human MCF7 cells assessed as inhibition of cell growth at 4 to 10 uM incubated for 72 hrs by MTT assay; type: functional, cell-based; details: dose 4-10 µM; summary of the method: as §1
PC-3 [5] = test: Antiproliferative activity against human PC-3 cells assessed as inhibition of cell growth at 1 to 10 uM incubated for 72 hrs by MTT assay; type: functional, cell-based; details: dose 1-10 µM; summary of the method: as §1
PC-3 [6] = test: Antiproliferative activity against human PC-3 cells assessed as inhibition of cell growth at 1 uM incubated for 72 hrs by MTT assay; type: functional; summary of the method: as §1
MCF7 [7] = test: Antiproliferative activity against human MCF7 cells assessed as inhibition of cell growth at 4 uM incubated for 72 hrs by MTT assay; type: functional; summary of the method: as §1
MCF7 [8] = test: Antiproliferative activity against human MCF7 cells assessed as inhibition of cell growth at 10 uM incubated for 72 hrs by MTT assay; type: functional; summary of the method: as §1
MCF7 [9] = test: Antiproliferative activity against human MCF7 cells assessed as inhibition of cell growth incubated for 72 hrs by MTT assay; type: functional, cell-based; details: dose 1-10 µM; summary of the method: as §1
PC-3 [10] = test: Antiproliferative activity against human PC-3 cells assessed as inhibition of cell growth incubated for 72 hrs by MTT assay; type: functional, cell-based; details: dose 1-10 µM; summary of the method: as §1

Structure (SMILES) | inhibition at 10 µM (PC-3 [1]) [%] | Activity (MCF7 [2]) | Activity (PC-3 [3]) | Activity (MCF7 [4]) | further results
COC(=O)CCCCCCCCCCCNc1ccc(O)cc1 | 10 | inactive |  |  | 
CCCCCCCCCC(=O)Nc1ccc(O)cc1 | 43 |  | Active | inactive | 
COC(=O)CCCCCCCNc1ccc(O)cc1 |  | inactive |  |  | 
CCCCCCCC(=O)Nc1ccc(O)cc1 | 45 |  | Active | inactive | 
O=C(O)CCCCCCCNc1ccc(O)cc1 |  | inactive |  |  | Activity (PC-3 [5]): inactive
CCCCCCCCNc1ccc(O)cc1 |  |  |  |  | inhibition at 1 µM (PC-3 [6]): 33%; inhibition at 4 µM (MCF7 [7]): 14%; inhibition at 10 µM (MCF7 [8]): 45%; Activity (MCF7 [9]): Dose-Dependent Effect; Activity (PC-3 [10]): Dose-Dependent Effect
COC(=O)CCCCCCCCCCC(=O)Nc1ccc(O)cc1 | 10 | inactive |  |  | 
O=C(O)CCCCCCCCC(=O)Nc1ccc(O)cc1 |  |  | inactive | Active | inhibition at 4 µM (MCF7 [7]): 28%
O=C(O)CCCCCCCCCCCNc1ccc(O)cc1 |  | inactive |  |  | Activity (PC-3 [5]): inactive
COC(=O)CCCCCCCCC(=O)Nc1ccc(O)cc1 |  | inactive |  |  | 
